The results in this text go back to PubChem BioAssay.

Assay [1] in a line: inhibitors of TNFa-induced NFkB p65 translocation, primary screen, imaging, HUVEC, MLSMR starter and 10KST1 sets (AID 438;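 active means inhibition above 20% together with a positive visual image hit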;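 further: compound added about 3h40 before a 20 min TNFalpha stimulation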;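 on inhibition: signal is the nuclear over cytoplasmic p65 intensity ratio per well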). The following applies: HUVEC TNFa-induced p65 nuclear translocation; cell count: measured here: nuclei count (cytotoxicity indicator), at 2.08 µM; inhibition: at 2 µM, stronger effect = higher value, 0% TNFa-plus-vehicle, 100% no-TNFa wells.
The nature of assay [2]: endothelial E-selectin expression blockers – imaging, HUVEC, immunofluorescence, MLSMR starter and 10KST1 sets, primary screen (AID 487;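 active means visually confirmed hit in the image check and inhibition above 20%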;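 on inhibition: signal is fraction of cell area covered by stained E-selectin grains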;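 on nuclei count: 100% = median nuclei count of all wells on the same plate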). The following applies: HUVEC TNFalpha-induced E-selectin immunofluorescence imaging, at 2 µM; inhibition: stronger effect = higher value; nuclei count: measured here: cell number, toxicity.
Assay [3] in a line: Primary imaging screen for DUSP6 inhibitors that restore phospho-Erk in transfected HeLa cells, chemical complementation (AID 609;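 active means compounds giving at least 50% inhibition in the cell-based MKP-3 phosphatase rescue imaging test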;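 on inhibition: phospho-Erk level distribution per well compared with pooled transfected vehicle control wells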). The following applies: HeLa MKP-3 transfected, phospho-Erk imaging KS statistic, at 10 µM, cells stimulated with TPA for 15 min.
Assay [4] has as its target Dual specificity protein phosphatase 6 (Homo sapiens) (UniProt Q16828). The description is as above. The following applies: HeLa MKP-3 transfected, phospho-Erk imaging KS statistic; at 10 µM; stronger effect = higher value; cells stimulated with TPA for 15 min.
For assay [5], the target named is Voltage-gated potassium channel subunit beta-2 (Rattus norvegicus) (UniProt P62483). In words: inhibitors of rat Kvbeta2 reductase activity – biochemical, NADPH fluorescence, primary screen (AID 622;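 active means fluorescence slope higher than the sample average by over 3 SD, cut at about -0.22 in these data, passing the limit was not always enough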;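 further: slope of raw intensity against log time taken from 70 to 1610 s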). The note with it: recombinant KvBeta, 4-cyanobenzaldehyde reduction, at 10 µM, stronger effect = higher value.
Assay [6] has the same target. In words: enhancers of rat Kvbeta2 NADPH turnover – biochemical, NADPH fluorescence, primary screen (AID 623;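 active means NADPH fluorescence slope more negative than the mean of all samples by about 3 SD, 99.7% confidence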;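 further: fluorescence intensity change per second fitted from 20 to 320 s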). The note with it: Recombinant KvBeta, NADPH fluorescence decrease slope, 10 min; at 10 µM; stronger effect = lower value.
Assay [7] deals with Alpha-2C adrenergic receptor (Homo sapiens) (UniProt P18825). In words: compounds altering alpha2C-coupled GIRK flux – cell-based, HEK293 alpha2C/GIRK1/2, thallium flux, primary screen (AID 624;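 active means fluorescence slope after compound addition differing from the mean of all screened samples at 99.7% confidence, in either direction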;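 further: slope of fluorescence ratio to pre-addition baseline per second over 15 to 24 s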). The note with it: thallium flux BTC fluorescence, at 10 µM, actives lie on both sides.
Assay [8] is described as follows: inhibitors of larval lipid processing in zebrafish, primary screen, whole organism, PED6 fluorescence, gall bladder and intestine (AID 686).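 Further: larvae 5 to 7 days old with five fish per well; signal comes from phospholipase A2 cleavage of quenched PED6 carried via bile; overnight exposure to compound and PED6 before scoring.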 The note with it: Zebrafish larvae PED6 lipid processing, fluorescence scoring; screened at 20 µM (by protocol). The method, boiled down:
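Doses: 20 µM single dose. Test system: live zebrafish larvae aged 5-7 days, whole organism. Quantity: five larvae per well. Measured by: By-eye fluorescence microscopy. Reagent: ingested quenched lipid PED6 at 100 nM. Read-out: visual per-well fluorescence inhibition score. Times: overnight exposure of larvae to compound plus PED6.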

A short description of assay [9]: loss of swimming-algae plug formation – whole organism, Chlamydomonas reinhardtii, WT vs cilia-less mutant, absorbance, 96-well, primary screen (AID 463189;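 active means inhibition at or above 50% relative to wild type and mutant plate controls; inactive means inhibition below 50%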;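 further: 0% = wild type cc124 cells in DMSO and 100% = ciliumless bld1 mutant cells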). The following applies: Chlamydomonas reinhardtii gravitaxis, OD600 absorbance, 2 days; at 10 µM; stronger effect = higher value.
Setting [10] is: measured here: cell density z-score.
The mark [11] stands for this setting: measured here: nuclear c-Myc green intensity z-score.
Setting [12] is: measured here: nuclear pErk red intensity z-score, stronger effect = higher value.

Each structure is given as a SMILES string. Calls of active or inactive are those of the source.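 How the source made its calls, unless noted: active means a full or partial loss of lipid-probe fluorescence in the fish gall bladder, intestine or both, judged by eye; inactive means no fluorescence loss, or compound toxic to the fish.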

Sequence of Voltage-gated potassium channel subunit beta-2 (Rattus norvegicus) (P62483 whole entry, looked up): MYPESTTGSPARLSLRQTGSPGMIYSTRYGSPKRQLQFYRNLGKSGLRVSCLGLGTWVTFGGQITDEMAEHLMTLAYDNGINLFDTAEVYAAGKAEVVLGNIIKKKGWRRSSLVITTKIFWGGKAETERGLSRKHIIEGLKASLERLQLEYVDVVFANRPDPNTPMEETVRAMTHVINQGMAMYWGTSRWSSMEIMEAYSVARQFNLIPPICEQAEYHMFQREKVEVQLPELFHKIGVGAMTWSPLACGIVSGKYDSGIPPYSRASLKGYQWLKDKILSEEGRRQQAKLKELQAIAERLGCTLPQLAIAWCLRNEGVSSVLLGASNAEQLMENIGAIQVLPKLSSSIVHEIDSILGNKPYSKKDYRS
Sequence of Alpha-2C adrenergic receptor (Homo sapiens) (P18825 whole entry, looked up): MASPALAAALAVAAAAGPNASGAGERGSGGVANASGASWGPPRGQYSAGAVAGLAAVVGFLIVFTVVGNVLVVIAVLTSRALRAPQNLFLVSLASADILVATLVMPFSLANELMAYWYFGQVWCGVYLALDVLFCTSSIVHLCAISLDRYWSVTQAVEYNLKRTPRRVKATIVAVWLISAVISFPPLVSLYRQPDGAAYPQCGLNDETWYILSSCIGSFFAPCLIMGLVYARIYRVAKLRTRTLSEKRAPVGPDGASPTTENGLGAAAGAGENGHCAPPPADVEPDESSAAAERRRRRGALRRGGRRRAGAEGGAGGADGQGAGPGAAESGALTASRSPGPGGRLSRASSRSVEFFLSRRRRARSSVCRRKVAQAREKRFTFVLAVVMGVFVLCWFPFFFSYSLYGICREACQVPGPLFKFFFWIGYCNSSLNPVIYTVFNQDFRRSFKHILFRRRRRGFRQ
Sequence of Dual specificity protein phosphatase 6 (Homo sapiens) (Q16828 whole entry, looked up): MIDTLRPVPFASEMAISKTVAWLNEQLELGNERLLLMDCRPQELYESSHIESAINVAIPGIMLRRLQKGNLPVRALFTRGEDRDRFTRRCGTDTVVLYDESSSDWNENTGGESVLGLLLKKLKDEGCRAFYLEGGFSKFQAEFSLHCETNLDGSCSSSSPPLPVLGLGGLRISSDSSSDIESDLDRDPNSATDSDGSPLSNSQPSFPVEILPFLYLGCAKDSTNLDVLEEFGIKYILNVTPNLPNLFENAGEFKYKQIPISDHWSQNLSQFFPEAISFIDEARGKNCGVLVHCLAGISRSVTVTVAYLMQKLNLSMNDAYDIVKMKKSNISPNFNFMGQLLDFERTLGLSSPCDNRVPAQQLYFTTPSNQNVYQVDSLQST

A word on the inhibition: it is the relative decrease from the control value, in per cent. `CCc1ccc(NC(=O)CSC2=C(C#N)C(c3ccco3)C3=C(CCCC3=O)N2)cc1` (centres undefined): the cell count in assay [1] came out at 461. In addition, the inhibition in assay [1] is -1.3% (inactive); in assay [2] it was -13.8% (inactive); in assay [4], 5.57% (inactive); in [9], -1.64% (inactive). This molecule also returned a nuclei count in assay [2] of 117%. Further, the z-score in assay [3] (setting [10]) is -0.838; in assay [3] (setting [11]) it was 1.11; in [3] (setting [12]), 0.462. In addition, the fluorescence slope in assay [5] was -0.501 (inactive). The NADPH fluorescence slope in assay [6] was -8.3e-05 (inactive). Also, in [7], the slope was 0.00507 (inactive). In assay [8], the call was inactive.

On to `Fc1ccc2[nH]c3c(N4CCN(c5ccccc5)CC4)ncnc3c2c1`, for which, in assay [1], the cell count is 424. The inhibition in assay [1] is 5.2% (inactive); in assay [2], -109% (inactive); in [4], 6.04% (inactive); in [9], -1.66% (inactive). The same molecule yielded a nuclei count in [2] of 93.6%. Besides, the values for the z-score in assay [3] (setting [10]), in [3] (setting [11]) and in assay [3] (setting [12]) were -1.72, -0.345 and 0.928, respectively. Moreover, in assay [5], the fluorescence slope was -0.334 (inactive). Moreover, the NADPH fluorescence slope in assay [6] was 6.6e-06 (inactive). In addition, in [7], the slope was 0.005 (inactive). Besides, the outcome in assay [8] was inactive.

Consider `COc1ccc(C2=Nn3c(nnc3-c3ccccn3)SC2)cc1OC`, for which the cell count in assay [1] amounted to 593. Besides, the inhibition was -10% (inactive) in assay [1], 60% (inactive) in assay [2], -16.8% (inactive) in assay [4] and 9.28% (inactive) in assay [9]. Moreover, in assay [2], the nuclei count was determined as 100%. The z-score in assay [3] (setting [10]) was 1.34; in assay [3] (setting [11]) it was 0.0492; in assay [3] (setting [12]), -0.154. The fluorescence slope in [5] is -0.476 (inactive). In addition, in [6], the NADPH fluorescence slope was -0.000137 (inactive). In addition, the slope in assay [7] was 0.00709 (inactive). For the same molecule, the result in [8] was inactive.

Take `CC1CN(C2CCN(C(=O)c3ccccc3Cl)CC2)CC(C)O1` (centres undefined): the cell count in [1] worked out at 445. For the same molecule, the inhibition in assay [1] was -0.2% (inactive); in assay [2], -214% (inactive); in assay [4], -5.62% (inactive); in assay [9], 0.742% (inactive). The nuclei count in assay [2] came to 151%. The z-score in assay [3] (setting [10]) was -0.321; in [3] (setting [11]) it was -1.49; in assay [3] (setting [12]), -0.453. Also, the fluorescence slope in [5] was -0.348 (inactive). Also, the NADPH fluorescence slope in [6] was -1.1e-05 (inactive). Besides, the slope in [7] is 0.00459 (inactive). In addition, the outcome in [8] was inactive.

For the molecule `COc1cccc(-c2nc(N3CCCCC3)c3ccccc3n2)c1O`, the cell count in assay [1] is 528. The inhibition in assay [1] is 1.2% (inactive); in [2], -31.1% (inactive); in assay [4], 1.6e-07% (inactive); in [9] it was 15% (inactive). The nuclei count in assay [2] came to 142%. In addition, the figures for the z-score in assay [3] (setting [10]), in assay [3] (setting [11]) and in assay [3] (setting [12]) were 1.81, 0.268 and -0.772, respectively. Besides, the fluorescence slope in [5] is -0.405 (inactive). For the same molecule, the NADPH fluorescence slope in [6] was -3.2e-05 (inactive). For the same molecule, the slope in assay [7] was 0.0042 (inactive). For the same molecule, in assay [8], the outcome was inactive.

On to `COc1cccc(-c2nc(N3CCN(Cc4ccccc4)CC3)c3ccccc3n2)c1O`, for which the cell count in assay [1] turned out to be 578. Also, the inhibition was -4.5% (inactive) in assay [1], 7% (inactive) in assay [2], 3.5% (inactive) in assay [4] and 8.35% (inactive) in [9]. The nuclei count in assay [2] worked out at 126%. Also, the z-score is -0.018 in [3] (setting [10]), 0.0703 in [3] (setting [11]) and 0.663 in assay [3] (setting [12]). For the same molecule, the fluorescence slope in [5] was -0.272 (inactive). In addition, in assay [6], the NADPH fluorescence slope is 8.6e-06 (inactive). Besides, the slope in assay [7] is 0.0051 (inactive). In addition, the outcome in assay [8] was inactive.

In the case of `CCOc1ccc(Br)cc1CC(=O)O`, the cell count in assay [1] worked out at 280. Moreover, the inhibition is -20.4% (inactive) in assay [1], -108% (inactive) in assay [2], 14% (inactive) in [4] and -8.79% (inactive) in assay [9]. For the same molecule, the nuclei count in [2] was determined as 90.5%. The figures for the z-score in [3] (setting [10]), in assay [3] (setting [11]) and in assay [3] (setting [12]) were -0.00622, -0.788 and -0.945, respectively. Further, in assay [5], the fluorescence slope is -0.486 (inactive). Moreover, in [6], the NADPH fluorescence slope is -0.000116 (inactive). In addition, the slope in assay [7] was 0.00651 (inactive). The outcome in assay [8] was inactive.

On to `COc1ccc(C(=O)/C=C/Nc2cccc(C)n2)cc1OC`, for which the cell count in [1] was 553. Also, the inhibition was -2.4% (inactive) in assay [1], -95.1% (inactive) in [2], -1.12% (inactive) in assay [4] and -7.36% (inactive) in assay [9]. Also, the nuclei count in assay [2] was found to be 164%. Besides, the z-score in assay [3] (setting [10]) is -1.16; in [3] (setting [11]) it was 0.461; in assay [3] (setting [12]), 0.22. Besides, the fluorescence slope in assay [5] is -0.33 (inactive). Moreover, in assay [6], the NADPH fluorescence slope is -2.1e-05 (inactive). Moreover, the slope in [7] is 0.00813 (inactive). In addition, in assay [8], the call was inactive.

In the case of `N#Cc1c(-c2ccco2)cc(C2CC2)nc1N`, the cell count in assay [1] came to 528. Moreover, the inhibition in [1] was -3.5% (inactive); in assay [2] it was -51.8% (inactive); in assay [4], -1.12% (inactive); in assay [9] it was -5.69% (inactive). This molecule also came in with a nuclei count in assay [2] of 107%. Also, the z-score is -1.1 in [3] (setting [10]), -0.229 in [3] (setting [11]) and -0.103 in assay [3] (setting [12]). In addition, the fluorescence slope in assay [5] was -0.43 (inactive). The NADPH fluorescence slope in assay [6] is -0.00027 (inactive). Besides, the slope in [7] is 0.00359 (inactive). In [8], the outcome was inactive.

Turning to `CCN(CC)S(=O)(=O)c1ccc2c(c1)c(C(=O)O)cn2C`, the cell count in [1] stood at 435. Besides, the inhibition is -15.2% (inactive) in [1], -25.4% (inactive) in assay [2], 24.4% (inactive) in assay [4] and 22.9% (inactive) in assay [9]. Further, in [2], the nuclei count amounted to 114%. Besides, the z-score is 0.944 in assay [3] (setting [10]), -0.275 in [3] (setting [11]) and -1.67 in [3] (setting [12]). Besides, in assay [5], the fluorescence slope was -0.568 (inactive). In addition, the NADPH fluorescence slope in assay [6] is -6e-05 (inactive). In addition, the slope in [7] was 0.00489 (inactive). Also, in assay [8], the molecule was classed as inactive.

For the molecule `CC(=O)C1(C)OC(N)=C(C#N)C(c2ccccc2)C1(C#N)C#N` (centres undefined), in assay [1], the cell count came out at 511. The inhibition in assay [1] is -7.2% (inactive); in [2], -76.9% (inactive); in assay [4] it was -2.91% (inactive); in assay [9], 23.7% (inactive). Besides, in assay [2], the nuclei count is 155%. In addition, the z-score in [3] (setting [10]) is 0.834; in [3] (setting [11]), -0.296; in assay [3] (setting [12]), -1.55. Besides, in assay [5], the fluorescence slope is -0.377 (inactive). Also, the NADPH fluorescence slope in assay [6] was 2.9e-06 (inactive). Moreover, in [7], the slope is 0.00393 (inactive). In addition, in assay [8], the molecule was classed as inactive.

For `CCOC(=O)C1=C(c2ccccc2)NC(SCC(=O)Nc2ccccc2C)=C(C#N)C1c1ccco1` (centres undefined), the cell count in assay [1] amounted to 433. The inhibition in [1] is -4.2% (inactive); in assay [2], -136% (inactive); in assay [4], -0.159% (inactive); in assay [9], 0.63% (inactive). The molecule also gave a nuclei count in [2] of 166%. The z-score in assay [3] (setting [10]) was -0.18; in assay [3] (setting [11]) it was -0.317; in [3] (setting [12]), -0.0556. Further, the fluorescence slope in assay [5] was -0.408 (inactive). Further, the NADPH fluorescence slope in [6] is -6.1e-05 (inactive). In addition, the slope in assay [7] was 0.0072 (inactive). Also, the outcome in assay [8] was inactive.

Take `CSc1sc(C(=O)O)c2c1C(=O)CCC2`: the cell count in assay [1] worked out at 562. In addition, the inhibition in assay [1] was -4.6% (inactive); in assay [2] it was -163% (inactive); in assay [4] it was 5.65% (inactive); in assay [9], -9.07% (inactive). This molecule also yielded a nuclei count in assay [2] of 186%. Also, the results for the z-score in assay [3] (setting [10]), in assay [3] (setting [11]) and in assay [3] (setting [12]) were -0.487, 1.05 and 0.511, respectively. In addition, in assay [5], the fluorescence slope was -0.486 (inactive). Further, in assay [6], the NADPH fluorescence slope was -0.000199 (inactive). The slope in assay [7] is 0.00495 (inactive). In addition, the molecule was called inactive in assay [8].
